Source: ChEMBL document CHEMBL3120154, “2-[N-Alkyl(R-phenyl)-aminomethyl]-3-phenyl-7-trifluoromethylquinoxalines as anticancer agents inhibitors of folate enzymes” (Eur J Med Chem, 2014)

How the values were obtained:
[1] = Cytotoxicity against human UO31 cells at 10^-4 M after 48 hrs by SRB assay; format: functional; settings: UO-31, 48 h, read-out: GI
How it was run: (§1)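 Second-stage screen in the 60-cell-line human tumor panel at NCI, over a 5-log range (100, 10, 1, 0.1, 0.01 micromolar). Cells were exposed to drug for 48 h and growth was estimated with a sulforhodamine B protein stain. The value is percent growth inhibition at each concentration.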

NCI-H460 = test: Cytotoxicity against human NCI-H460 cells assessed as cell growth at 10^-4 M after 48 hrs by alamar blue assay relative to untreated control; format: functional; settings: NCI-H460, 48 h, read-out: Activity
How it was run: (§2)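 Three-cell-line prescreen. Each line was inoculated and preincubated on a microtiter plate, then the agent was added at a single concentration (10^-4 or 10^-5 M) and incubated 48 h. Endpoint was measured with alamar blue, and growth is reported as a percentage of untreated control cells.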

A549 = test: Cytotoxicity against human A549 cells at 10^-4 M after 48 hrs by SRB assay; format: functional; settings: A549, 48 h, read-out: GI
How it was run: (§3)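 Run by NCI on its 60-line human tumor cell panel, after a three-cell-line prescreen. Cells were exposed to drug for 48 h over a 5-log range: 100, 10, 1, 0.1 and 0.01 micromolar. Growth was estimated by sulforhodamine B (SRB) protein staining. Percent growth inhibition (I%) was recorded at each concentration relative to untreated control cells.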

SK-MEL-5 = test: Cytotoxicity against human SK-MEL-5 cells at 10^-4 M after 48 hrs by SRB assay; format: functional; settings: SK-MEL-5, 48 h, read-out: GI; how it was run: as §1
K562 = test: Cytotoxicity against human K562 cells at 10^-4 M after 48 hrs by SRB assay; format: functional; settings: K562, 48 h, read-out: GI
How it was run: (§4)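 Run in the NCI 60-cell-line screen after a three-line prescreen. Cells got a 48 h drug exposure; viability/growth was estimated with the sulforhodamine B protein assay. Growth inhibition (I%) was recorded at 100, 10, 1, 0.1 and 0.01 micromolar. Percent growth is relative to untreated control cells, and negative values indicate cell kill.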

MCF7 [2] = test: Cytotoxicity against human MCF7 cells assessed as cell growth at 10^-4 M after 48 hrs by alamar blue assay relative to untreated control; format: functional; settings: MCF7, 48 h, read-out: Activity; how it was run: as §2
HCT-15 = test: Cytotoxicity against human HCT15 cells at 10^-4 M after 48 hrs by SRB assay; format: functional; settings: HCT-15, 48 h, read-out: GI; how it was run: as §3
NCI/ADR-RES = test: Cytotoxicity against human NCI/ADR-RES cells at 10^-4 M after 48 hrs by SRB assay; format: functional; settings: read-out: GI; how it was run: as §4
IGROV-1 = test: Cytotoxicity against human IGROV1 cells at 10^-4 M after 48 hrs by SRB assay; format: functional; settings: IGROV-1, 48 h, read-out: GI; how it was run: as §3
U-251 = test: Cytotoxicity against human U251 cells at 10^-4 M after 48 hrs by SRB assay; format: functional; settings: U-251, 48 h, read-out: GI; how it was run: as §1
DU-145 = test: Cytotoxicity against human DU145 cells at 10^-4 M after 48 hrs by SRB assay; format: functional; settings: DU-145, 48 h, read-out: GI; how it was run: as §3
COLO 205 = test: Cytotoxicity against human COLO205 cells at 10^-4 M after 48 hrs by SRB assay; format: functional; settings: COLO 205, 48 h, read-out: GI; how it was run: as §3
SNB-75 = test: Cytotoxicity against human SNB75 cells at 10^-4 M after 48 hrs by SRB assay; format: functional; settings: SNB-75, 48 h, read-out: GI; how it was run: as §1
MDA-MB-435 = test: Cytotoxicity against human MDA-MB-435 cells at 10^-4 M after 48 hrs by SRB assay; format: functional; settings: MDA-MB-435, 48 h, read-out: GI; how it was run: as §4
M14 = test: Cytotoxicity against human M14 cells at 10^-4 M after 48 hrs by SRB assay; format: functional; settings: M14, 48 h, read-out: GI; how it was run: as §4
[3] = Cytotoxicity against human UACC257 cells at 10^-4 M after 48 hrs by SRB assay; format: functional; settings: UACC-257, 48 h, read-out: GI; how it was run: as §1
A498 = test: Cytotoxicity against human A498 cells at 10^-4 M after 48 hrs by SRB assay; format: functional; settings: A498, 48 h, read-out: GI; how it was run: as §3
SK-OV-3 = test: Cytotoxicity against human SKOV3 cells at 10^-4 M after 48 hrs by SRB assay; format: functional; settings: SK-OV-3, 48 h, read-out: GI; how it was run: as §1
PC-3 = test: Cytotoxicity against human PC3 cells at 10^-4 M after 48 hrs by SRB assay; format: functional; settings: PC-3, 48 h, read-out: GI; how it was run: as §1
NCI-H23 = test: Cytotoxicity against human NCI-H23 cells at 10^-4 M after 48 hrs by SRB assay; format: functional; settings: NCI-H23, 48 h, read-out: GI; how it was run: as §4
HCT-116 = test: Cytotoxicity against human HCT116 cells at 10^-4 M after 48 hrs by SRB assay; format: functional; settings: HCT-116, 48 h, read-out: GI; how it was run: as §3
SW-620 = test: Cytotoxicity against human SW620 cells at 10^-4 M after 48 hrs by SRB assay; format: functional; settings: SW-620, 48 h, read-out: GI; how it was run: as §1
BT-549 = test: Cytotoxicity against human BT549 cells at 10^-4 M after 48 hrs by SRB assay; format: functional; settings: BT-549, 48 h, read-out: GI; how it was run: as §3
RPMI-8226 = test: Cytotoxicity against human RPMI8226 cells at 10^-4 M after 48 hrs by SRB assay; format: functional; settings: RPMI-8226, 48 h, read-out: GI; how it was run: as §1
SK-MEL-28 = test: Cytotoxicity against human SK-MEL-28 cells at 10^-4 M after 48 hrs by SRB assay; format: functional; settings: SK-MEL-28, 48 h, read-out: GI; how it was run: as §1
UACC-62 = test: Cytotoxicity against human UACC62 cells at 10^-4 M after 48 hrs by SRB assay; format: functional; settings: UACC-62, 48 h, read-out: GI; how it was run: as §1
SF-268 = test: Cytotoxicity against human SF268 cells at 10^-4 M after 48 hrs by SRB assay; format: functional; settings: SF-268, 48 h, read-out: GI; how it was run: as §1
[4] = Cytotoxicity against human EKVX cells at 10^-4 M after 48 hrs by SRB assay; format: functional; settings: read-out: GI; how it was run: as §3
OVCAR-8 = test: Cytotoxicity against human OVCAR8 cells at 10^-4 M after 48 hrs by SRB assay; format: functional; settings: OVCAR-8, 48 h, read-out: GI; how it was run: as §1
MCF7 [5] = test: Cytotoxicity against human MCF7 cells at 10^-4 M after 48 hrs by SRB assay; format: functional; settings: MCF7, 48 h, read-out: GI; how it was run: as §4
NCI-H322M = test: Cytotoxicity against human NCI-H322M cells at 10^-4 M after 48 hrs by SRB assay; format: functional; settings: read-out: GI; how it was run: as §4
MDA-MB-231 = test: Cytotoxicity against human MDA-MB-231 cells at 10^-4 M after 48 hrs by SRB assay; format: functional; settings: MDA-MB-231, 48 h, read-out: GI; how it was run: as §4
Thymidylate synthase = Thymidylate synthase (Homo sapiens, UniProt P04818); test: Competitive inhibition of human thymidylate synthase by spectrophotometry
Sequence of Thymidylate synthase (P04818 whole entry): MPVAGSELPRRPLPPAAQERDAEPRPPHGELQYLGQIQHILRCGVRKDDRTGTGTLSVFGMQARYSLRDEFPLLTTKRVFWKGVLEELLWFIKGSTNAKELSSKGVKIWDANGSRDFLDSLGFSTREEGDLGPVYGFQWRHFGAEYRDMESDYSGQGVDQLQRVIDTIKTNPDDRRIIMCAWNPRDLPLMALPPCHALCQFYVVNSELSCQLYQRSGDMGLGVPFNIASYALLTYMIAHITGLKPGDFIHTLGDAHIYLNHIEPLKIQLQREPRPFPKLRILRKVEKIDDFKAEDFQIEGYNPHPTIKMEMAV

Malme-3M = test: Cytotoxicity against human MALME-3M cells at 10^-4 M after 48 hrs by SRB assay; format: functional; settings: read-out: GI; how it was run: as §4

| Compound | inhibition of growth at 100 µM [1] | growth at 100 µM (NCI-H460) | inhibition of growth at 100 µM (A549) | inhibition of growth at 100 µM (SK-MEL-5) | growth at 100 µM (MCF7 [2]) | inhibition of growth at 100 µM (HCT-15) | inhibition of growth at 100 µM (NCI/ADR-RES) | inhibition of growth at 100 µM (IGROV-1) | inhibition of growth at 100 µM (U-251) | inhibition of growth at 100 µM (DU-145) | inhibition of growth at 100 µM (COLO 205) | inhibition of growth at 100 µM (SNB-75) | inhibition of growth at 100 µM (MDA-MB-435) | inhibition of growth at 100 µM (M14) | inhibition of growth at 100 µM [3] | inhibition of growth at 100 µM (A498) | inhibition of growth at 100 µM (SK-OV-3) | inhibition of growth at 100 µM (PC-3) | inhibition of growth at 100 µM (NCI-H23) | inhibition of growth at 100 µM (HCT-116) | other results |
| --- | --- | --- | --- | --- | --- | --- | --- | --- | --- | --- | --- | --- | --- | --- | --- | --- | --- | --- | --- | --- | --- |
| CCN(Cc1nc2cc(C(F)(F)F)ccc2nc1-c1ccccc1)c1ccc(OC)c(OC)c1 | 145% | 0% | 177% | 191% | 1% | 171% | 84% | 178% | 198% | 173% | 92% | 115% | 183% | 194% | 192% | 180% | 83% | 185% | 158% | 199% | inhibition of growth at 100 µM (K562): 160%; inhibition of growth at 100 µM (SW-620): 164%; inhibition of growth at 100 µM (BT-549): 167%; inhibition of growth at 100 µM (RPMI-8226): 162%; inhibition of growth at 100 µM (SK-MEL-28): 112%; inhibition of growth at 100 µM (UACC-62): 195%; inhibition of growth at 100 µM (SF-268): 99%; inhibition of growth at 100 µM [4]: 112%; inhibition of growth at 100 µM (OVCAR-8): 174%; inhibition of growth at 100 µM (MCF7 [5]): 86%; inhibition of growth at 100 µM (NCI-H322M): 96%; inhibition of growth at 100 µM (MDA-MB-231): 174% |
| C#CCN(Cc1nc2cc(C(F)(F)F)ccc2nc1-c1ccccc1)c1ccc(C)cc1 | 167% | 17% | 84% | 158% | 58% | 181% | 195% | 79% | 181% | 40% | 177% | 180% | 149% | 186% | 110% | 157% | 191% | 58% | 196% | 189% | Ki (Thymidylate synthase): 0.51 µM; inhibition of growth at 100 µM (Malme-3M): 160%; inhibition of growth at 100 µM (SW-620): 79%; inhibition of growth at 100 µM (BT-549): 104%; inhibition of growth at 100 µM (RPMI-8226): 44%; inhibition of growth at 100 µM (SK-MEL-28): 200%; inhibition of growth at 100 µM (UACC-62): 188%; inhibition of growth at 100 µM (SF-268): 76%; inhibition of growth at 100 µM [4]: 56%; inhibition of growth at 100 µM (OVCAR-8): 77%; inhibition of growth at 100 µM (MCF7 [5]): 84%; inhibition of growth at 100 µM (NCI-H322M): 180%; inhibition of growth at 100 µM (MDA-MB-231): 163% |
| C#CCN(Cc1nc2cc(C(F)(F)F)ccc2nc1-c1ccccc1)c1ccc(F)c(F)c1 | 73% | 18% | 107% | 144% | 40% | 82% | 67% | 58% | 59% | 78% | 75% | < 40% | 81% | 41% | 146% | 78% | < 40% | 78% | 52% | 77% | Ki (Thymidylate synthase): 3.56 µM; inhibition of growth at 100 µM (K562): 78%; inhibition of growth at 100 µM (SW-620): 82%; inhibition of growth at 100 µM (BT-549): 67%; inhibition of growth at 100 µM (RPMI-8226): 107%; inhibition of growth at 100 µM (SK-MEL-28): < 40%; inhibition of growth at 100 µM (UACC-62): 73%; inhibition of growth at 100 µM (SF-268): 91%; inhibition of growth at 100 µM [4]: 123%; inhibition of growth at 100 µM (OVCAR-8): 98%; inhibition of growth at 100 µM (MCF7 [5]): 94%; inhibition of growth at 100 µM (MDA-MB-231): 90% |
